Measured values collected from several papers.
Protocols differ between the studies behind these lines.
LRRK2: Leucine-rich repeat serine/threonine-protein kinase 2 (LRRK2, Homo sapiens, UniProt Q5S007)
LRRK2 G2019S: Leucine-rich repeat serine/threonine-protein kinase 2 (LRRK2, Homo sapiens, UniProt Q5S007, G2019S)

SMILES	target	assay	conditions	remaining binding [%]
CN(C)c1nccc(-c2cnc3ncccn23)n1	LRRK2	binding	1 µM	61
CC(=O)N1CCC(c2ccc(C(=O)NC(=N)N)cc2C(F)(F)F)CC1	LRRK2 G2019S	cell-free assay, competition with immobilised ligand	1 µM	100
CC1CCCN1c1nccc(-c2cnn3ncccc23)n1 (centres unmarked)	LRRK2	binding	1 µM	100
C[C@H](NC(=O)c1cnc2n1[C@](C)(Cc1ccc(C#N)cc1)C(=O)N2c1cc(Cl)c(F)c(Cl)c1)C(=O)NC1(c2ccccn2)CC1	LRRK2 G2019S	cell-free assay, competition with immobilised ligand	1 µM	100
O=C(c1ccc(Nc2nccc(-c3cc4ccccc4s3)n2)cc1)N1CCC(N2CCCC2)CC1	LRRK2	binding, competition with immobilised ligand	1 µM	40
CCc1ccccc1C(=O)Nc1n[nH]c2c(C)c(F)c(C3C(C#N)=C(C)N(C)C(C)=C3C#N)cc12	LRRK2 G2019S	cell-free assay, competition with immobilised ligand	1 µM	100
O=C(c1ccc(Nc2ncc(Cl)c(-c3ccc(Cl)s3)n2)cc1)N1CCC(N2CCCC2)CC1	LRRK2	binding, competition with immobilised ligand	1 µM	3.3
C[C@@H]1CCN(c2nccc(-c3cnn4ncccc34)n2)C1	LRRK2	binding	1 µM	59
O=C(N[C@H]1CCCCC/C=C\C2C[C@@]2(C(=O)O)NC(=O)[C@@H]2C[C@@H](Oc3ccncc3)CN2C1=O)OC1CCCC1 (some centres unmarked)	LRRK2 G2019S	binding, competition with immobilised ligand	1 µM	86
C=CC(=O)N1CCC(C(=O)NCC(=O)N2CCN(c3nc(-c4cnc(N)nc4C(F)F)nc(N4CCOCC4)n3)CC2)CC1	LRRK2	binding, competition with immobilised ligand	1 µM	63
COc1ncc2cc3ccccc3nc2c1C#N	LRRK2 G2019S	cell-free assay, competition with immobilised ligand	5 µM	100
N[C@H]1CCN(c2nccc(-c3cnn4ncccc34)n2)C1	LRRK2	binding	1 µM	100
CCC(=N\O)/C(C)=C/c1ccc(F)cc1	LRRK2	cell-free assay, competition with immobilised ligand	1 µM	90
CCN1CCN(Cc2ccc(C(=O)Nc3ccc(C)c(Oc4ccc5c(c4)CC(=O)N5)c3)cc2C(F)(F)F)CC1	LRRK2	binding, competition with immobilised ligand	1 µM	100
COc1cnc(Nc2cccc(S(N)(=O)=O)c2)nc1N1CCN(c2ccccc2)CC1	LRRK2	binding, competition with immobilised ligand	1 µM	80
CN(CCCC(F)(F)F)c1nccc(-c2cnn3ncccc23)n1	LRRK2 G2019S	binding	1 µM	100
CN1CCN(c2ccc(Nc3nccc(-c4ccccc4)n3)cc2C(F)(F)F)CC1	LRRK2 G2019S	binding	10 µM	100
CN(C)c1ncc(F)c(-c2cnn3ncccc23)n1	LRRK2 G2019S	binding	1 µM	100
O=C(Nc1c[nH]nc1C(=O)NC1CCNCC1)c1cc(F)cc(F)c1	LRRK2	binding, competition with immobilised ligand	1 µM	92
O=C(NCCCN1CCOCC1)c1ccc(Nc2nccc(-c3cc4ccccc4s3)n2)cc1	LRRK2 G2019S	binding, competition with immobilised ligand	1 µM	69
Cc1cnn2ncc(-c3ccnc(N(C)C)n3)c2c1	LRRK2	binding	1 µM	47
c1ccc(N2CCN(Cc3nc4ccccc4[nH]3)CC2)nc1	LRRK2	binding, competition with immobilised ligand	1 µM	99
CNC(=O)[C@@H]1CC[C@@H](n2c(-c3ccc4cnccc4c3)nc3ccc(C(=O)NCc4cccc(C(N)=O)c4)cc32)C1	LRRK2 G2019S	binding, competition with immobilised ligand	1 µM	100
